Compounds with a hit are over-represented: about 1.9% of the library has one in this group of screens.
NPY-Y2 PAM-ag: NPY-Y2 potentiators or agonists, primary screen, cell-based; Neuropeptide Y receptor type 2 (Homo sapiens), P49146; cells expressing NPY-Y2, potentiator/agonist read-out; activation, % at 3.6 µM; 220,000 compounds, 0.45% hits; AID 1359, 2008; in the data active means activation above about 27%;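 further: cells stimulated with NPY near EC25 plus isoproterenol at EC100; 0% = vehicle plus submaximal agonist and 100% = vehicle plus saturating agonist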
Target sequence (P49146 whole entry, looked up): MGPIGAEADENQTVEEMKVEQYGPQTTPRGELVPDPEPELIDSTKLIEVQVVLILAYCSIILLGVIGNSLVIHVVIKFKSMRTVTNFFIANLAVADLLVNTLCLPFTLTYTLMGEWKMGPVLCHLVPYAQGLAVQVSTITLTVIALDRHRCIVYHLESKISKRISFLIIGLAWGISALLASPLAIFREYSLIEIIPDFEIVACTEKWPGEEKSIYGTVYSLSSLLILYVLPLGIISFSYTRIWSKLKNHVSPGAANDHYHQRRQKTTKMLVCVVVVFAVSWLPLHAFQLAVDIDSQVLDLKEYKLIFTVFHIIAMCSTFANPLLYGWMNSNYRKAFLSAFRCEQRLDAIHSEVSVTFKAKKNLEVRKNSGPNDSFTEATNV
NPY Y1 blocker: NPY-Y1 receptor antagonists, primary screen, cell-based | AID 1040, 2008 | HEK293-CNG Y1 cells, membrane potential fluorescence; NPY at EC95, then isoproterenol | inhibition, % at 3.6 µM | 200,000 compounds, 1% hits | Neuropeptide Y receptor type 1 (Homo sapiens), P25929;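 active means inhibition above the campaign mean inhibition of all tested compounds plus 3 SD, cut at about 20% in these data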;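 further: 0% = DMSO wells given NPY plus isoproterenol and 100% = isoproterenol alone without NPY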
Target sequence (P25929 whole entry, looked up): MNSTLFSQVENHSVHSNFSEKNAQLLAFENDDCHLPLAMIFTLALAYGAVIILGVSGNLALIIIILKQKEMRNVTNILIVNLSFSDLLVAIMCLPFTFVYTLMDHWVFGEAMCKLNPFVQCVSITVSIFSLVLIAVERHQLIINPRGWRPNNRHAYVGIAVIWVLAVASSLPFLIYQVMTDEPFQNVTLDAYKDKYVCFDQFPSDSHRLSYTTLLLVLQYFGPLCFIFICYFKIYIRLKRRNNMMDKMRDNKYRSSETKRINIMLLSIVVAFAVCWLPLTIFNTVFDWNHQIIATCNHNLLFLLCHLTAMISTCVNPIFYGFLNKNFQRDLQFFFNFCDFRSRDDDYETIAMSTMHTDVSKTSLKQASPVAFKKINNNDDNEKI
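Material: HEK293 cells with Y1 receptor plus CNG channel; times: compound incubation 1 h at room temperature, readout 45 min post-stimulation; signal: fluorescence, membrane potential probe; read-out basis: fluorescence ratio normalized to % inhibition between controls; benchmarks: full-block control isoproterenol-only wells, zero-block control NPY plus isoproterenol wells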
NPY Y2 blocker: NPY-Y2 receptor antagonists, primary screen, cell-based; Neuropeptide Y receptor type 2 (Homo sapiens), P49146; NPY-Y2 expressing cells, antagonist mode; inhibition, % at 2.7 µM; 140,000 compounds, 0.99% hits; AID 793, 2007; in the data active means inhibition above about 17%;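 further: 0% = vehicle with agonist challenge and 100% = reference antagonist with challenge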
NPY-Y1 PAM-ag: NPY-Y1 receptor potentiators or agonists, primary screen, cell-based | Neuropeptide Y receptor type 1 (Homo sapiens), P25929 | NPY-Y1 expressing cells, potentiator/agonist activation | activation, % at 3.6 µM | 220,000 compounds, 0.37% hits; in the data active means activation above about 33%, passing the limit was not always enough;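 further: cells stimulated with NPY at EC10 then isoproterenol at EC100; 0% = low agonist plus stimulus and 100% = saturating agonist plus stimulus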
NPY-Y1 confirm: NPY-Y1 potentiators or agonists, confirmation, cell-based | shares compounds with NPY-Y1 PAM-ag | cell-based NPY-Y1 potentiator/agonist assay | activation, % at 3.6 µM | 280 compounds, 20% hits | AID 1546, 2009;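 further: cells challenged with NPY at its EC10 plus isoproterenol stimulus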
NPY-Y2 counter: NPY-Y2 potentiators or agonists, counter-screen for NPY-Y1 potentiator project, cell-based, fluorescence; activation, % at 3.6 µM; 280 compounds, 20% hits; HEK293-CNG cells, membrane-potential fluorescence (FLIPR), 1536-well; shares compounds with NPY-Y1 PAM-ag; in the data active means activation above about 33%
NPY-Y1 ag: NPY-Y1 direct agonists without NPY, confirmation, counter-screen for NPY-Y1 potentiator project, cell-based, fluorescence; activation, % at 3.6 µM; 280 compounds, 50% hits; shares compounds with NPY-Y1 PAM-ag; AID 1697, 2009; HEK293 Y1-CNGC, membrane potential fluorescence, agonist mode;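 active means percent activation above the mean of DMSO-only control wells plus 3 SD of those wells, cut at about 18% in these data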;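 further: cells challenged with isoproterenol plus Ro 20-1724 with no NPY in test wells; Y1 agonism lowers isoproterenol-driven cAMP and reduces probe fluorescence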
NPY-Y2 ag: NPY-Y2 direct agonists without NPY, counter-screen for NPY-Y1 potentiator project, cell-based, fluorescence. HEK293 Y2-CNGC, membrane potential fluorescence, agonist mode. shares compounds with NPY-Y1 PAM-ag. 280 compounds, 67% hits. activation, % at 3.6 µM. AID 1698, 2009;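 active means activation above the solvent-only control wells' mean plus 3 SD, cut at about 11% in these data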;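 further: 0% = DMSO with isoproterenol and 100% = 40 nM NPY maximal response; agonism lowers cAMP so well fluorescence drops in active wells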
CNGC inh 2: CNGC cAMP sensor activity inhibitors, counter-screen for NPY-Y1 potentiator/agonist project, cell-based, HEK293-CNG parental, membrane potential fluorescence, Y1 set. shares compounds with NPY-Y1 PAM-ag. isoproterenol cAMP. inhibition, % at 3.6 µM. 280 compounds, 42% hits. AID 1704, 2009;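 active means inhibition above the mean of stimulated solvent-only control wells plus 3 SD, cut at about 22% in these data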;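 further: 0% = isoproterenol-stimulated DMSO wells and 100% = unstimulated DMSO wells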
NPY-Y2 confirm: NPY-Y2 potentiators or agonists, confirmation, cell-based; cell-based NPY-Y2 potentiator/agonist assay; AID 1539, 2009; shares compounds with NPY-Y2 PAM-ag; activation, % at 3.6 µM; 450 compounds, 20% hits; in the data active means activation above about 33%
NPY-Y1 potentiator: NPY-Y1 potentiators or agonists, counter-screen for NPY-Y2 potentiator project, cell-based, fluorescence. 450 compounds, 20% hits. Y1 HEK293-CNG cells, membrane potential fluorescence. activation, % at 3.6 µM. shares compounds with NPY-Y2 PAM-ag;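 further: cells stimulated with submaximal NPY then isoproterenol with phosphodiesterase inhibitor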
NPY-Y1 ag 2: NPY-Y1 direct agonists, selectivity assay for NPY-Y2 potentiator project, cell-based, fluorescence; shares compounds with NPY-Y2 PAM-ag; HEK293 Y1-CNGC, membrane potential fluorescence, agonism; activation, % at 3.6 µM; 450 compounds, 37% hits;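 active means activation above the mean of DMSO-only control wells plus 3 SD, cut at about 18% in these data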;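 further: cells stimulated with 1 µM isoproterenol plus the PDE inhibitor Ro 20-1724; 0% = isoproterenol with DMSO and no NPY and 100% = 40 nM NPY; Y1 agonists lower the membrane potential dye signal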
CNGC inh: CNGC cAMP sensor activity inhibitors, counter-screen for NPY-Y2 potentiator project, cell-based, HEK293-CNG parental, membrane potential fluorescence; isoproterenol cAMP; inhibition, % at 3.6 µM; AID 1703, 2009; 450 compounds, 32% hits; shares compounds with NPY-Y2 PAM-ag;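 active means inhibition above the control-well mean plus 3 SD of those wells, cut at about 22% in these data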;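 further: 0% = DMSO with isoproterenol and 100% = DMSO without isoproterenol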
NPY-Y2 ag 2: NPY-Y2 direct agonists, counter-screen for NPY-Y2 potentiator project, cell-based, fluorescence. shares compounds with NPY-Y2 PAM-ag. HEK293 Y2/CNGC cells, membrane potential fluorescence, agonist mode. activation, % at 3.6 µM. 450 compounds, 56% hits;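 active means activation above the mean of solvent-only control wells plus 3 SD, cut at about 10% in these data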;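 further: cells stimulated by isoproterenol with no NPY added so direct agonism is tested; 0% = DMSO with isoproterenol alone and 100% = NPY at EC100 plus isoproterenol; agonism lowers probe fluorescence through less cAMP and CNG channel opening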
* = called active by the depositor. Unless noted, no stated cut-off is given here; in the data, active means activation above about 45%; inactive means the rest.

For O=C(CSc1nc2cc(C(F)(F)F)ccc2n1Cc1ccccc1)NC1CCS(=O)(=O)C1 (stereo not given) the results were NPY-Y2 PAM-ag 32, NPY Y1 blocker -10, NPY Y2 blocker 2, NPY-Y1 PAM-ag 48*, NPY-Y1 confirm 91*, NPY-Y2 counter 63*, NPY-Y1 ag 78*, NPY-Y2 ag 53* and CNGC inh 2 72*.
CC(C)CN1CCN(Cc2cccn2-c2ccccn2)CC1CCO (stereo not given) was read as NPY-Y2 PAM-ag -16, NPY Y1 blocker 10 and NPY-Y1 PAM-ag 4.
`Cc1ccc(-c2nc(Nc3ccc(N4CCOCC4)cc3)c3ccccc3n2)cc1` gave NPY-Y2 PAM-ag 37, NPY-Y1 PAM-ag 53*, NPY-Y1 confirm 51*, NPY-Y2 counter 42*, NPY-Y1 ag 58*, NPY-Y2 ag 45* and CNGC inh 2 58*.
COC(=O)c1ccsc1NC(=O)C1=COCCO1 was read as NPY-Y2 PAM-ag 51*, NPY Y1 blocker -9, NPY Y2 blocker 0, NPY-Y1 PAM-ag -4, NPY-Y2 confirm -5, NPY-Y1 potentiator -3, NPY-Y1 ag 2 -12, CNGC inh -9 and NPY-Y2 ag 2 -7.
For N/C(=N\OC(=O)c1ccc(OCC(F)(F)F)nc1)c1ccc(Cl)cc1 the results were NPY-Y2 PAM-ag 82*, NPY-Y1 PAM-ag -36, NPY-Y2 confirm -11, NPY-Y1 potentiator -5, NPY-Y1 ag 2 -16, CNGC inh -11 and NPY-Y2 ag 2 9.
CCCCOC(=O)c1ccc(NC(=O)C(=O)NCc2ccco2)cc1 was read as NPY-Y2 PAM-ag -8, NPY Y1 blocker 9 and NPY-Y1 PAM-ag -3.
O=C(Nc1nonc1NC(=O)c1cccs1)c1cccs1 was read as NPY-Y2 PAM-ag 31*, NPY Y1 blocker 6, NPY-Y1 PAM-ag -13, NPY-Y2 confirm -6, NPY-Y1 potentiator -18, NPY-Y1 ag 2 -18, CNGC inh -9 and NPY-Y2 ag 2 4.
Screening CCOC(=O)COc1c(Cl)cc(C2NC(=S)NC(c3ccccc3)=C2C(C)=O)cc1OCC (stereo not given) returned NPY-Y2 PAM-ag 2, NPY Y1 blocker 8, NPY Y2 blocker -1 and NPY-Y1 PAM-ag -4.
`CCOc1ccc(N(CC(=O)NN=C2CCCC2)S(C)(=O)=O)cc1` gave NPY-Y2 PAM-ag 2, NPY Y1 blocker 2 and NPY-Y1 PAM-ag -1.
`Cc1cccc2cc3c(NC(=O)C(C)C)nn(C)c3nc12` gave NPY-Y2 PAM-ag 2, NPY Y1 blocker -1, NPY Y2 blocker -1 and NPY-Y1 PAM-ag -1.
`CCCc1nc2c(sc3nc4c(cc32)COC(C)(C)C4)c(=O)n1CCN(CC)CC` gave NPY-Y2 PAM-ag -4, NPY Y1 blocker 1 and NPY-Y1 PAM-ag -19.
For O=C(CN1CCN(Cc2ccc(Cl)cc2)CC1)N/N=C/c1cccs1 the results were NPY-Y2 PAM-ag 6 and NPY-Y1 PAM-ag -10.
Screening CCN1/C(=C/c2ccc3cc(C)ccc3[n+]2CC)Sc2ccccc21 returned NPY-Y2 PAM-ag 4, NPY Y1 blocker 18, NPY Y2 blocker 9 and NPY-Y1 PAM-ag -95.
For N#Cc1c(N(CCO)CCO)nc(N)c2c(N)nc3c(c12)CC(=O)N3Cc1cccs1 the results were NPY-Y2 PAM-ag 2 and NPY-Y1 PAM-ag -6.
CN(C)S(=O)(=O)Oc1cccc(C(=O)Nc2ccc(Cl)cc2)c1 was read as NPY-Y2 PAM-ag 48*, NPY Y1 blocker -9, NPY Y2 blocker 2, NPY-Y1 PAM-ag 40, NPY-Y2 confirm -4, NPY-Y1 potentiator -36, NPY-Y1 ag 2 -21, CNGC inh -12 and NPY-Y2 ag 2 -7.
Screening CC(C)c1ccc(O)c(N)c1 returned NPY-Y2 PAM-ag -13, NPY Y1 blocker -2, NPY Y2 blocker -1 and NPY-Y1 PAM-ag 4.
Screening C#CC(=O)N(c1ccc(OC)cc1OC)C(C(=O)NC1CCCC1)c1cccs1 (stereo not given) returned NPY-Y2 PAM-ag 35*, NPY Y1 blocker -7, NPY-Y1 PAM-ag 15, NPY-Y2 confirm 11, NPY-Y1 potentiator 40, NPY-Y1 ag 2 16, CNGC inh 48* and NPY-Y2 ag 2 21*.
For CCN(CC)S(=O)(=O)c1ccc(NC(=O)c2cccs2)cc1 the results were NPY-Y2 PAM-ag -17, NPY Y1 blocker 1, NPY-Y1 PAM-ag 86*, NPY-Y1 confirm -6, NPY-Y2 counter -2, NPY-Y1 ag -8, NPY-Y2 ag 3 and CNGC inh 2 6.
CN(C(=O)c1cc(-n2cnnc2)ccc1Cl)c1ccccc1 was read as NPY-Y2 PAM-ag 4, NPY Y1 blocker -4, NPY Y2 blocker 3 and NPY-Y1 PAM-ag -21.
